Experimental data from PMC4203403 (Journal of Medicinal Chemistry, 2014).
Like-named read-outs stand apart in the source and are kept apart here.

Legend:
CB1 receptor [1] = target: T1, CB1 receptor (Homo sapiens, UniProt P21554); experiment: ERK1/2 phosphorylation immunoblotting in HEK293 cells expressing CB1; format: cell-based; settings: for modulator concentration at which ERK1/2 phosphorylation reached a plateau: in the presence of 0.2 μM CP55,940, 5 min; for effect of β-arrestin 1 knockdown on induced ERK1/2 phosphorylation: siRNA targeting β-arrestin 1; for effect of β-arrestin 1 knockdown on induced ERK1/2 phosphorylation / pertussis toxin (PTX) sensitivity of induced ERK1/2 phosphorylation: result in words; for pertussis toxin (PTX) sensitivity of induced ERK1/2 phosphorylation: PTX pretreatment
T1 sequence (P21554 whole entry): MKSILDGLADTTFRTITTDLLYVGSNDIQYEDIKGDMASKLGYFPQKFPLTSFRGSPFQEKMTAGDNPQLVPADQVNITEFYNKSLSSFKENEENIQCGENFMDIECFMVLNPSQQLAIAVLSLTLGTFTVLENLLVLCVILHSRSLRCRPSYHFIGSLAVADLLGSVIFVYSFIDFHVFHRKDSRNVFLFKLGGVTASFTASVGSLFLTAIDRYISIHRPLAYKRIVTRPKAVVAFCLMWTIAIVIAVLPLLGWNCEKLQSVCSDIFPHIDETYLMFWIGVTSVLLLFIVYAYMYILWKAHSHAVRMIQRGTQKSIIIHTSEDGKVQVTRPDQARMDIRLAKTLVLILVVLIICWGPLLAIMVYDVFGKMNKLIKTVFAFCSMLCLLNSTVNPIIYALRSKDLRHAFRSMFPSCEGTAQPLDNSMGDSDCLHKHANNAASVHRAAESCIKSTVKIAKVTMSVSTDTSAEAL

CB1 receptor [2] = target: T1, CB1 receptor; settings: [3H]CP55,940 as orthosteric ligand; given for comparison; cited from earlier work
CB1 receptor [3] = target: T1, CB1 receptor; experiment: Radioligand binding assay with [3H]CP55,940; settings: for α: binding cooperativity factor: [3H]CP55,940 as orthosteric ligand, ND = no detectable modulation of [3H]CP55,940 binding using up to 32 μM
Procedure, shortened: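 CB1 was transiently expressed in HEK293 cells by calcium phosphate transfection, and membranes were harvested 24 h later. […] Nonspecific binding was measured with 1 μM CP55,940. Read-out was GF/C filtration and scintillation counting. Run in duplicate, ≥3 experiments; KB and α fitted by nonlinear regression.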

CB1 receptor [4] = target: T1, CB1 receptor; experiment: CP55,940-induced [35S]GTPγS binding assay, HEK293 cell membranes expressing CB1; format: biochemical; settings: result in words

Which “modulator concentration at which ERK1/2 phosphorylation reached a plateau” value (CB1 receptor [1]) does the source give for `CCCCCc1c(C(=O)NCCc2ccc(N3CCCCC3)cc2)[nH]c2ccc(Cl)cc12` [Compound 2, 5-chloro-3-pentyl-N-(4-(piperidin-1-yl)phenethyl)-1H-indole-2-carboxamide, reference compound] here?
Its value is 10 µM.

And the “effect of β-arrestin 1 knockdown on induced ERK1/2 phosphorylation” value (shortened to “effect of β-arrestin 1 knockdown”) (CB1 receptor [1])?
Its value is “substantial inhibition of ERK1/2 phosphorylation”.

And the “α: binding cooperativity factor” value (CB1 receptor [2])?
Its value is 17.6.

Which “α: binding cooperativity factor” value (CB1 receptor [3]) does the source give for `CCCc1c(C(=O)NCCc2ccc(N3CCCCC3)cc2)[nH]c2ccc(Cl)cc12` [Compound 12a, 5-Chloro-N-(4-(piperidin-1-yl)phenethyl)-3-propyl-1H-indole-2-carboxamide] here?
The value was 26.7.

With `CCc1c(C(=O)NCCCc2ccc(N(C)C)cc2)[nH]c2ccc(Cl)cc12` [Compound 26, 5-Chloro-N-(3-(4-(dimethylamino)phenyl)propyl)-3-ethyl-1H-indole-2-carboxamide] as the molecule, how does the “allosteric modulation of orthosteric agonist CP55,940 binding” value (CB1 receptor [3]; result in words) read?
Its value is “loss of allosteric modulation”.

With `CCc1c(C(=O)NCCc2ccc(N(C)C)cc2)[nH]c2ccc(OC)cc12` [Compound 21d, N-(4-(Dimethylamino)phenethyl)-3-ethyl-5-methoxy-1H-indole-2-carboxamide] as the molecule, how does the “α: binding cooperativity factor” value (CB1 receptor [3]) read?
The value was 11.9.

Which “α: binding cooperativity factor” value (CB1 receptor [3]) does the source give for `CCc1c(C(=O)NCCc2ccc(N(C)C)cc2)[nH]c2cc(F)ccc12` [Compound 21b, N-(4-(Dimethylamino)phenethyl)-3-ethyl-6-fluoro-1H-indole-2-carboxamide] here?
Its value is 22.9.

Which “α: binding cooperativity factor” value (CB1 receptor [2]) does the source give for `CCCCCc1c(C(=O)NCCc2ccc(N(C)C)cc2)[nH]c2ccc(Cl)cc12` [Compound 5, 5-chloro-N-(4-(dimethylamino)phenethyl)-3-pentyl-1H-indole-2-carboxamide] here?
Its value is 16.5.

With `CCc1c(C(=O)NCCc2ccc(N(C)C)cc2)[nH]c2cc(OC)ccc12` [Compound 21c, N-(4-(Dimethylamino)phenethyl)-3-ethyl-6-methoxy-1H-indole-2-carboxamide] as the molecule, how does the “α: binding cooperativity factor” value (CB1 receptor [3]) read?
The value was 6.2.

For `CCCCCCC(C)(C)c1ccc([C@@H]2C[C@H](O)CC[C@H]2CCCO)c(O)c1` [CP55,940, 2-[(1R,2R,5R)-5-hydroxy-2-(3-hydroxypropyl)cyclohexyl]-5-(2-methyloctan-2-yl)phenol, reference compound], which “pertussis toxin (PTX) sensitivity of induced ERK1/2 phosphorylation” value (CB1 receptor [1]) is on record?
Its value is “substantially attenuated by pertussis toxin (PTX)”.

What about the “effect of β-arrestin 1 knockdown” value (CB1 receptor [1]) of the same molecule?
The value was “not by β-arrestin knockdown”.

Which “pertussis toxin (PTX) sensitivity of induced ERK1/2 phosphorylation” value (CB1 receptor [1]) does the source give for `CCCCCCc1c(C(=O)NCCc2ccc(N(C)C)cc2)[nH]c2ccc(Cl)cc12` [Compound 12f, 5-Chloro-N-(4-(dimethylamino)phenethyl)-3-hexyl-1H-indole-2-carboxamide] here?
The value was “PTX insensitive”.

What about the “modulator concentration at which ERK1/2 phosphorylation reached a plateau” value (CB1 receptor [1]) of the same molecule?
Its value is 5 µM.

And the “effect of β-arrestin 1 knockdown” value (CB1 receptor [1])?
Its value is “substantial inhibition of ERK1/2 phosphorylation”.

And the “α: binding cooperativity factor” value (CB1 receptor [3])?
Its value is 5.1.

And the “effect on CP55,940-induced G-protein coupling activity (GTPγS binding)” value (CB1 receptor [4])?
Its value is “concentration-dependent inhibition of agonist-induced GTPγS binding”.

Which “α: binding cooperativity factor” value (CB1 receptor [3]) does the source give for `CCCCc1c(C(=O)NCCc2ccc(N(C)C)cc2)[nH]c2ccc(Cl)cc12` [Compound 12e, 3-Butyl-5-chloro-N-(4-(dimethylamino)phenethyl)-1H-indole-2-carboxamide] here?
The value was 12.8.

For `CCc1c(C(=O)NCCc2ccc(N3CCCCC3)cc2)[nH]c2ccc(Cl)cc12` [Compound 1, 5-Chloro-3-ethyl-N-(4-(piperidin-1-yl)phenethyl)-1H-indole-2-carboxamide], which “α: binding cooperativity factor” value (CB1 receptor [2]) is on record?
Its value is 6.9.

Which “α: binding cooperativity factor” value (CB1 receptor [2]) does the source give for `CCc1c(C(=O)NCCc2ccc(N(C)C)cc2)[nH]c2ccc(Cl)cc12` [Compound 4, 5-chloro-N-(4-(dimethylamino)phenethyl)-3-ethyl-1H-indole-2-carboxamide] here?
Its value is 19.7.

With `CCc1c(C(=O)NCCc2ccc(N(C)C)cc2)[nH]c2cc(Cl)ccc12` [Compound 21a, N-(4-(Dimethylamino)phenethyl)-3-ethyl-6-chloro-1H-indole-2-carboxamide] as the molecule, how does the “α: binding cooperativity factor” value (CB1 receptor [3]) read?
The value was 16.0.

Which results are given for `CCCc1c(C(=O)NCCc2ccc(N(C)C)cc2)[nH]c2ccc(Cl)cc12` [Compound 12d, 5-Chloro-N-(4-(dimethylamino)phenethyl)-3-propyl-1H-indole-2-carboxamide]?
modulator concentration at which ERK1/2 phosphorylation reached a plateau (CB1 receptor [1]): 5 µM; effect of β-arrestin 1 knockdown on induced ERK1/2 phosphorylation (CB1 receptor [1]): substantial inhibition of ERK1/2 phosphorylation; α: binding cooperativity factor (CB1 receptor [3]): 24.5; effect on CP55,940-induced G-protein coupling activity (GTPγS binding) (CB1 receptor [4]): concentration-dependent inhibition of agonist-induced GTPγS binding
